Experimental data: ChEMBL document CHEMBL1140709, “Design, synthesis, and biological evaluation of (E)-styrylbenzylsulfones as novel anticancer agents” (J Med Chem, 2008)
pIC50: −log10 of the molar value. Each block holds one molecule with its values, some of them ahead of it. The source made the active and inactive calls. No cut-off for these calls is given here.

Columns and labels:
BT-20 [1] = assay: Antitumor activity against human BT20 cells by trypan blue exclusion assay; format: functional, cell-based
How it was run: (§1)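 Tumour cells were grown in DMEM or RPMI with 10% fetal bovine serum and 1 unit/mL penicillin-streptomycin. They were seeded in six-well dishes at 1.0 × 10⁵ cells/mL/well, and compound was added 24 h later over a range of concentrations. After 96 h of exposure, viable cells in duplicate wells were counted by trypan blue exclusion.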

DLD-1 = assay: Antitumor activity against human DLD1 cells by trypan blue exclusion assay; format: functional, cell-based; how it was run: as §1
DU-145 [2] = assay: Antitumor activity against AR-negative human DU145 cells by trypan blue exclusion assay; format: functional, cell-based; how it was run: as §1
[3] = Antitumor activity against human H157 cells by trypan blue exclusion assay; format: functional, cell-based; conditions: NCI-H157; how it was run: as §1
[4] = Antitumor activity against human RF1 cells by trypan blue exclusion assay; format: functional, cell-based; how it was run: as §1
[5] = Antitumor activity against human multidrug-resistant 2008/17/4 cells by trypan blue exclusion assay; format: functional; how it was run: as §1
Daudi = assay: Antitumor activity against human Daudi cells by trypan blue exclusion assay; format: functional, cell-based; how it was run: as §1
HCT-15 = assay: Antitumor activity against human HCT15 cells by trypan blue exclusion assay; format: functional, cell-based; how it was run: as §1
[6] = Antitumor activity against human MES-SA cells by trypan blue exclusion assay; format: functional, cell-based; how it was run: as §1
[7] = Antitumor activity against human Namalwa cells by trypan blue exclusion assay; format: functional, cell-based; conditions: NAMALVA; how it was run: as §1
SK-OV-3 = assay: Antitumor activity against human SKOV3 cells by trypan blue exclusion assay; format: functional, cell-based; how it was run: as §1
SW480 = assay: Antitumor activity against human SW480 cells by trypan blue exclusion assay; format: functional, cell-based; how it was run: as §1
MCF7 = assay: Antitumor activity against ER-positive human MCF7 cells by trypan blue exclusion assay; format: functional, cell-based; how it was run: as §1
[8] = Antitumor activity against human U87 cells by trypan blue exclusion assay; format: functional, cell-based, U-87MG ATCC; conditions: U-87 MG; how it was run: as §1
HCT-116 = assay: Antitumor activity against human HCT116 cells by trypan blue exclusion assay; format: functional, cell-based; how it was run: as §1
MIA PaCa-2 [9] = assay: Antitumor activity against human MiaPaCa2 cells by trypan blue exclusion assay; format: functional, cell-based; how it was run: as §1
K562 = assay: Antitumor activity against human K562 cells by trypan blue exclusion assay; format: functional, cell-based; how it was run: as §1
SK-MEL-28 = assay: Antitumor activity against human SK-MEL-28 cells by trypan blue exclusion assay; format: functional, cell-based; how it was run: as §1
OVCAR-3 = assay: Antitumor activity against human OVCAR-3 cells by trypan blue exclusion assay; format: functional, cell-based; how it was run: as §1
Raji = assay: Antitumor activity against human Raji cells by trypan blue exclusion assay; format: functional, cell-based; how it was run: as §1
BT-20 [10] = assay: Growth inhibition of human BT20 after 3 weeks by soft agar colony formation assay; format: functional, cell-based
How it was run: (§2)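 Noble agar: 0.8% bottom layer; cells (1.0 × 10⁵ for MIA-PaCa-2) in medium with compound at various concentrations, mixed into 0.4% top agar. Each concentration in triplicate; 3 weeks at 37 °C, 5% CO₂. Stained with 0.05% nitroblue tetrazolium for 48 h and colonies photographed.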

CEM/C2 = assay: Antitumor activity against human multidrug-resistant CEM/C2 cells by trypan blue exclusion assay; format: functional, cell-based; how it was run: as §1
COLO 205 = assay: Antitumor activity against human COLO205 cells by trypan blue exclusion assay; format: functional, cell-based; how it was run: as §1
2008 = assay: Antitumor activity against human 2008 cells by trypan blue exclusion assay; format: functional, cell-based; how it was run: as §1
HUVEC = assay: Cell cycle arrest in HUVEC cells by accumulation at G1 phase by FACS analysis; format: functional, cell-based; conditions: Homo sapiens
How it was run: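 HUVEC were exposed to 20 nM compound in medium with 10% fetal bovine serum. At 24 h intervals, cells were fixed, stained with propidium iodide and analysed for DNA content by flow cytometry.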

AGS = assay: Antitumor activity against human AGS cells by trypan blue exclusion assay; format: functional, cell-based; how it was run: as §1
DU-145 [11] = assay: Growth inhibition of human DU145 after 3 weeks by soft agar colony formation assay; format: functional, cell-based; how it was run: as §2
CCRF-CEM [12] = assay: (§3) Antitumor activity against human CEM cells by trypan blue exclusion assay; format: functional, cell-based; how it was run: as §1
[13] = Antitumor activity against human RF48 cells by trypan blue exclusion assay; format: functional, cell-based; how it was run: as §1
MIA PaCa-2 [14] = assay: Growth inhibition of human MiaPaCa2 cells after 3 weeks by soft agar colony formation assay; format: functional, cell-based; how it was run: as §2
[15] = Antitumor activity against human N417 cells by trypan blue exclusion assay; format: functional, cell-based; how it was run: as §1
[16] = Antitumor activity against human multidrug-resistant MES-SA/DX5 cells by trypan blue exclusion assay; format: functional, cell-based; how it was run: as §1
A549 = assay: Antitumor activity against human A549 cells by trypan blue exclusion assay; format: functional, cell-based; how it was run: as §1
MOLT-4 = assay: Antitumor activity against human MOLT4 cells by trypan blue exclusion assay; format: functional, cell-based; how it was run: as §1
T47D = assay: Antitumor activity against ER-positive human T47D cells by trypan blue exclusion assay; format: functional, cell-based; how it was run: as §1
[17] = Antitumor activity against human H187 cells by trypan blue exclusion assay; format: functional, cell-based; conditions: NCI-H187; how it was run: as §1
PC-3 = assay: Antitumor activity against […] human PC3 cells by trypan blue exclusion assay; format: functional, cell-based; how it was run: as §1
CCRF-CEM [18] = assay: as §3; format: functional, cell-based; how it was run: as §1; remark: listed apart in the source

Structure (SMILES): COc1ccc(CS(=O)(=O)/C=C/c2cc(OC)c(OC)cc2OC)cc1
pIC50 (BT-20 [1]): < 4.70 | pIC50 (DLD-1): < 4.70 | pIC50 (DU-145 [2]): < 4.70 | pIC50 [3]: < 4.70

Structure (SMILES): COc1cc(OC)c(/C=C/S(=O)(=O)Cc2ccc(O)cc2)c(OC)c1
pIC50 (BT-20 [1]): 4.82 | pIC50 (DLD-1): 4.70 | pIC50 (DU-145 [2]): 5.12 | pIC50 [3]: 4.70

Structure (SMILES): COc1ccc(CS(=O)(=O)/C=C/c2c(C)cc(C)cc2C)cc1
pIC50 (BT-20 [1]): < 4.70 | pIC50 (DLD-1): < 4.70 | pIC50 (DU-145 [2]): < 4.70 | pIC50 [3]: < 4.70

Structure (SMILES): COc1ccc(CS(=O)(=O)/C=C/c2cc(OC)c(OC)c(OC)c2)cc1O
pIC50 (BT-20 [1]): 5.12 | pIC50 (DLD-1): 5.00 | pIC50 (DU-145 [2]): 5.30 | pIC50 [3]: 5.00

Structure (SMILES): COc1cc(OC)c(/C=C/S(=O)(=O)Cc2ccc(OC)c(O)c2)c(OC)c1
pIC50 [4]: 8.22 | pIC50 [5]: 8.40 | pIC50 (Daudi): 8.15 | pIC50 (HCT-15): 8.10 | pIC50 [6]: 8.22 | pIC50 [7]: 8.22 | pIC50 (BT-20 [1]): 8.00 | pIC50 (SK-OV-3): 8.22 | pIC50 (SW480): 8.15 | pIC50 (DLD-1): 8.52 | pIC50 (MCF7): 8.40 | pIC50 (DU-145 [2]): 8.52 | pIC50 [8]: 8.15 | pIC50 (HCT-116): 8.05 | pIC50 (MIA PaCa-2 [9]): 8.40 | pIC50 (K562): 8.40 | pIC50 (SK-MEL-28): 8.15 | pIC50 (OVCAR-3): 8.22 | pIC50 (Raji): 8.40 | Activity (BT-20 [10]): Dose-dependent effect | pIC50 (CEM/C2): 8.00 | pIC50 (COLO 205): 8.05 | pIC50 [3]: 8.40 | pIC50 2008: 8.30 | Activity (HUVEC): Active | pIC50 (AGS): 8.15 | Activity (DU-145 [11]): Dose-dependent effect | pIC50 (CCRF-CEM [12]): 8.00 | pIC50 [13]: 8.30 | Activity (MIA PaCa-2 [14]): Dose-dependent effect | pIC50 [15]: 8.30 | pIC50 [16]: 8.30 | pIC50 (A549): 8.00 | pIC50 (MOLT-4): 8.30 | pIC50 (T47D): 8.22 | pIC50 [17]: 8.15 | pIC50 (PC-3): 8.10 | pIC50 (CCRF-CEM [18]): 8.05

Structure (SMILES): COc1ccc(CS(=O)(=O)/C=C/c2ccc(C)cc2C)cc1
pIC50 (BT-20 [1]): 4.82 | pIC50 (DLD-1): 4.82 | pIC50 (DU-145 [2]): 4.92 | pIC50 [3]: 4.82

Second part, led by results:

pIC50 (BT-20 [1]): 4.82 | pIC50 (DLD-1): 4.82 | pIC50 (DU-145 [2]): 5.00
Structure (SMILES): COc1ccc(CS(=O)(=O)/C=C/c2ccc(F)cc2OC)cc1
pIC50 [3]: 4.70

pIC50 (BT-20 [1]): 5.82 | pIC50 (DLD-1): 5.70 | pIC50 (DU-145 [2]): 5.90
Structure (SMILES): COc1ccc(CS(=O)(=O)/C=C/c2ccc(F)cc2)cc1
pIC50 [3]: 5.60

pIC50 (BT-20 [1]): < 4.70 | pIC50 (DLD-1): < 4.70 | pIC50 (DU-145 [2]): < 4.70
Structure (SMILES): COc1ccc(CS(=O)(=O)/C=C/c2ccc(OC)c(OC)c2)cc1
pIC50 [3]: < 4.70
